Only a selection was taken, and hits are over-represented in it overall.
DYRK1A inh: inhibitors of rat Dyrk1A kinase; ADP-Glo luminescence, NFATc1 peptide; inhibition, % at 12.5 µM; Q63470; hit rate 0.43% among 310,000; in the data active = inhibition above about 50%;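 note: plate controls were vehicle with enzyme for no effect and no enzyme for full effect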
GSK3 alpha inh: inhibitors of human GSK-3 alpha kinase | AID 2650 | inhibition, % at 10 µM | ADP-Glo luminescence, 60 min | hit rate 0.1% among 320,000;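 active = more than half of replicates show inhibition above 20%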;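 note: GST-tagged GSK-3 alpha with peptide substrate and 25 µM ATP; 0% = DMSO neutral wells and 100% = GW8510 positive control wells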
GSK3B inh: inhibitors of human GSK3beta kinase; activity score (negative = inhibition), % at 10 µM; GST-GSK3beta kinase, ADP-Glo luminescence, 60 min; active compounds read low; hit rate 0.038% among 300,000;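 active = more than half of replicate wells score below -50%, meaning over 50% inhibition versus plate controls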;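 note: 0% = median DMSO wells and -100% = median GW8510 positive control wells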
Target sequence (P49841 whole entry, looked up): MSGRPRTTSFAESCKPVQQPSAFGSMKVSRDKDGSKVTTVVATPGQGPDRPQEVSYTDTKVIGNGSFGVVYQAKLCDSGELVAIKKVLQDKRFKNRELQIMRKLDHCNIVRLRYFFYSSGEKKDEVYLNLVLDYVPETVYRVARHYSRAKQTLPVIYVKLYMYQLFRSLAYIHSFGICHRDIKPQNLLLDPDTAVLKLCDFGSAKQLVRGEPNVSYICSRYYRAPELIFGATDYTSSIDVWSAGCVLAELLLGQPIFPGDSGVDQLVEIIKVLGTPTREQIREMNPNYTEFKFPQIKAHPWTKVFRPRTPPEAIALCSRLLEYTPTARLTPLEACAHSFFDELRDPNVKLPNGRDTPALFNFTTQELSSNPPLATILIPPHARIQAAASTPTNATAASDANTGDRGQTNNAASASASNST
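test system = GST-tagged human GSK3beta kinase, cell-free | reagent = 25 µM ATP with peptide substrate | dosing = one dose of 10 µM per compound | schedule = 60 min reaction, RT | detection = luminescent ADP-Glo measurement of ADP formed | control set = DMSO neutral wells and GW8510 at 20 µM as positive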
CDK5 inh: inhibitors of human CDK5/p35 kinase. Q00535+Q15078. Recombinant CDK5/p35, ADP-Glo luminescence, 60 min. inhibition, % at 10 µM. hit rate 0.01% among 330,000;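 active = highest replicate inhibition of at least 50% and at least 75% of replicates reaching 50%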;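 note: plate controls were DMSO neutral control for no effect and GW8510 at 10 µM for full effect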
STK33 kinase inh: blocks human STK33 kinase activity; Q9BYT3; purified STK33, MBP phosphorylation, ADP-Glo luminescence; inhibition, % at 10 µM; hit rate 0.073% among 320,000;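 active = inhibition at or above 25%, using the most active replicate where run in duplicate; inactive = inhibition below 25%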
Dyrk1A artifact: counter-screen for Dyrk1A inhibitors: ADP-Glo luciferase artifacts; AC50, µM (series often up to 12 µM), inactives show at the highest dose activity change, negative = inhibition; shares compounds with DYRK1A inh; 1,300 tested, under 10 active; ADP-Glo luciferase artifact assay, no Dyrk1A, luminescence;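 active = fitted half-maximal dose AC50 no more than ten times the top valid tested dose, with luminescence dropping as dose rises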
* = called active by the depositor; . = no result shown; ! = not confirmed by another sample.

SMILES	DYRK1A inh	GSK3 alpha inh	GSK3B inh	CDK5 inh	STK33 kinase inh	Dyrk1A artifact
C[C@@H]1O[C@@H](OC[C@H]2O[C@@H](Oc3cc(O)c4c(=O)cc(-c5ccc(O)c(O)c5)oc4c3)[C@H](O)[C@@H](O)[C@@H]2O)[C@H](O)[C@H](O)[C@H]1O	58.6*	7.6	.	-0.9	4.6	13.4%
Cc1cc(N2CCCCC2)nc(SCC(=O)c2ccccc2)n1	-8.6	1.0	-7.0	-0.3	-1.9	.
COc1cc(/C=C2\SC(N3CCC(C)CC3)=NC2=O)ccc1O	76.8*	5.3	-2.4	1.9	20.9	11.8%
COc1ccc([C@@H]2CC(=O)c3c(O)cc(O[C@@H]4OC(CO[C@@H]5OC(C)[C@H](O)[C@H](O)C5O)[C@@H](O)[C@@H](O)C4O)cc3O2)cc1O (some centres undefined)	12.2	-0.1	1.3	1.2	0.4	.
COc1cc(C2C(C#N)=C(N)Oc3n[nH]c(-c4cccnc4)c32)ccc1OCC(N)=O (centres undefined)	3.9	4.3	-18.2	-2.4	0.6	.
Oc1ccc(NC(=S)N=Nc2c(O)[nH]c3ccc(Br)cc23)cc1	51.0*	.	-3.5	0.4	.	9.7%
COCC(=O)N1CCC(Oc2ccc(C(=O)N(C)C(C)c3ccon3)cc2)CC1 (centres undefined)	-2.6	-0.9	2.3	-0.6	-1.1	.
CCOCCCN(C(=O)Cn1nnc(-c2ccc(C)o2)n1)C(C(=O)NC1CCCC1)c1ccc(C)o1 (centres undefined)	-5.9	.	2.8	0.5	.	.
C[C@@H]1O[C@@H](Oc2c(-c3ccc(O)c(O)c3)oc3cc(O)cc(O)c3c2=O)[C@H](O)[C@H](O)[C@H]1O	12.0	36.7	.	-0.6	4.4	.
CCN1CCN(Cc2ccc(NC(=O)c3cc(NC(=O)c4nccnc4N)cc(OC)c3)cc2C(F)(F)F)CC1	54.5*	23.8	-0.3	11.3	2.1	8.6%
CCN1CCN(Cc2ccc(NC(=O)c3ccc(C)c(NC(=O)N4CCNC4=O)c3)cc2C(F)(F)F)CC1	53.6*!	1.5	0.1	2.2	3.9	6.7%
O=C(Nc1ccsc1C(=O)NC1CC1)c1ccccc1	35.4	64.3*	-34.3	-0.4	8.3	.
Cc1ccccc1C(=O)N1CCC(C(=O)Nc2ccc(S(=O)(=O)N3CCCCC3)cc2)CC1	-0.2	-0.2	-5.5	1.4	-1.8	.
Nc1cc(C(=O)O)c(N)c2c1C(=O)c1ccccc1C2=O	7.5	54.5*	-1.4	22.0	76.8*	.
Nc1nc(NCC2CCCO2)nc(Nc2ccc(Cl)cc2)c1[N+](=O)[O-] (centres undefined)	-2.7	3.1	-2.4	0.0	3.3	.
Nc1ccc2c(c1)C(=O)C(=O)c1ccccc1-2	88.8*	-3.9	1.4	2.1	0.2	7.5%
COc1ccc2c(C#N)c3ccccn3c2c1	72.2*	7.1	-0.9	0.7	3.5	9.4%
Oc1[nH]c2ccc(Br)cc2c1N=NC(=S)Nc1ccc(F)cc1	8.2	-1.2	3.5	-1.2	-1.0	.
O=C(CNC(=O)N1CC(=O)Nc2ccccc21)Nc1cc(Cl)ccc1Cl	2.4	-2.0	0.3	-10.1	-1.5	.
S=C(Nc1cccnc1)Nc1cccc2cnccc12	60.1*	58.9*	-3.4	8.8	27.4*	9.4%
O=c1c(OC2OC(CO)C(O)C(O)C2O)c(-c2ccc(O)c(O)c2)oc2cc(O)cc(O)c12 (centres undefined)	75.1*	6.1	-0.5	-3.7	4.4	9.4%
Cc1cc(C)nc(Sc2ncnc(N)c2[N+](=O)[O-])n1	12.2	-1.2	-9.1	3.5	-0.3	.
COCCCNc1nc(N)c([N+](=O)[O-])c(NC2CCCCC2)n1	3.0	59.6*	-21.8	1.5	1.9	.
Cc1ccc(NC(=O)COC(=O)c2cc(Cl)ccc2Cl)c(Br)c1	1.3	9.5	-0.1	-0.5	25.5*	.
Nc1nc(Nc2cccc(F)c2)nc2ccccc12	74.4*	8.1	-5.2	-1.8	6.1	1.4%
SMILES	DYRK1A inh	GSK3 alpha inh	GSK3B inh	CDK5 inh	STK33 kinase inh	Dyrk1A artifact
COc1cc(O)c(CC=C(C)C)c(O)c1C(=O)CCc1ccc(O)cc1	8.3	-2.3	-6.2	-2.5	-0.4	.
O=C(NNS(=O)(=O)c1ccccc1)c1csc(-c2cccnc2)n1	34.1	1.2	-5.0	1.8	2.6	.
Oc1ccc(-c2csc(-c3ccccc3)n2)cc1O	55.4*	11.6	-5.2	2.6	2.7	7.5%
CC(C)n1nccc1NC(=O)COC(=O)c1ccc(NC(N)=O)cc1	.	-4.4	.	1.2	0.1	.
CCc1ccc(-c2cc(C(=O)N/N=C/c3ccccn3)[nH]n2)cc1	0.8	0.7	0.5	0.6	0.3	.
Cc1ccc(NC(=S)N2CCCC2)cc1Cl	-6.4	.	-7.9	-1.8	0.2	.
O=C(CCc1ccc(O)cc1)c1c(O)cc(O)cc1O	33.2	9.2	-7.0	12.4	30.3*	.
Nc1nc(NCCO)nc(N2CCCCCC2)c1[N+](=O)[O-]	14.3	53.6*	-17.1	5.6	1.8	.
Cc1ncc(/C=C2\C(=O)Nc3ccccc32)[nH]1	.	7.1	0.1	.	76.0*	.
C[C@@H]1O[C@@H](Oc2c(-c3cc(O)c(O)c(O)c3)oc3cc(O)cc(O)c3c2=O)[C@H](O)[C@H](O)[C@H]1O	12.9	1.7	-26.2	0.1	2.8	.
CCc1cc([N+](=O)[O-])cc(CC)c1N	70.1*	-0.6	3.5	-0.5	-0.4	.
COc1cc(C2C(C#N)=C(N)Oc3n[nH]c(-c4cccnc4)c32)cc(Br)c1O (centres undefined)	14.8	53.0*	-33.9	0.5	0.4	.
Cc1ncc(CO)c(/C=N/Nc2ccc(C(F)(F)F)cn2)c1O	50.3*	4.9	0.9	3.1	4.5	8.6%
CCCCCCCCCCCCN1[C@@H](CC(=O)OC)c2cc(C(F)(F)F)ccc2S1(=O)=O	53.3*	-0.7	2.0	1.1	0.2	12.5%
CC1=C(C(=O)OCc2ccc3c(c2)OCO3)C(c2ccccc2OCc2ccccc2)NC(=O)N1 (centres undefined)	12.2	-1.1	2.1	-1.5	0.2	.
Fc1ccc(-c2csc(-c3cccnc3)n2)cc1F	4.1	-1.9	5.2	1.2	-1.4	.
CCOC(=O)C[C@H]1c2cc(F)ccc2S(=O)(=O)N1C(C)C	1.8	-1.3	1.0	-0.1	-6.3	.
CC(=O)Nc1ccc(N(C(=O)CNC(=O)c2ccco2)C(C(=O)NC2CCCC2)c2ccco2)cc1 (centres undefined)	1.7	-0.5	4.5	2.1	-0.6	.
S=C(Nc1ccc(Cl)cc1)Nc1cccc2cnccc12	25.9	5.2	-1.6	3.7	6.4	.

Source: PubChem BioAssay
